Target: mGluR2 (Rattus norvegicus, UniProt P31421)
Test: PET imaging of brain uptake and blocking in rats
Format: in vivo, Sprague Dawley rats
Conditions: blocker 4 mg/kg i.v. 10 min before [18F]8, 1–10 min time window
In short: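 Male Sprague Dawley rats (275–400 g) under isoflurane/nitrous oxide (1.0–1.5% isoflurane), tail vein catheterized. Dynamic 60-min PET started at i.v. injection of the 18F radioligand (20–41 MBq). Unlabeled blocker in saline with 10% ethanol and 10% Tween 20 was given 4 mg/kg i.v. 10 min before the radioligand. Percent change in regional brain uptake versus baseline scans was taken at 1–10 min.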

mGluR2, sequence (P31421 19-872): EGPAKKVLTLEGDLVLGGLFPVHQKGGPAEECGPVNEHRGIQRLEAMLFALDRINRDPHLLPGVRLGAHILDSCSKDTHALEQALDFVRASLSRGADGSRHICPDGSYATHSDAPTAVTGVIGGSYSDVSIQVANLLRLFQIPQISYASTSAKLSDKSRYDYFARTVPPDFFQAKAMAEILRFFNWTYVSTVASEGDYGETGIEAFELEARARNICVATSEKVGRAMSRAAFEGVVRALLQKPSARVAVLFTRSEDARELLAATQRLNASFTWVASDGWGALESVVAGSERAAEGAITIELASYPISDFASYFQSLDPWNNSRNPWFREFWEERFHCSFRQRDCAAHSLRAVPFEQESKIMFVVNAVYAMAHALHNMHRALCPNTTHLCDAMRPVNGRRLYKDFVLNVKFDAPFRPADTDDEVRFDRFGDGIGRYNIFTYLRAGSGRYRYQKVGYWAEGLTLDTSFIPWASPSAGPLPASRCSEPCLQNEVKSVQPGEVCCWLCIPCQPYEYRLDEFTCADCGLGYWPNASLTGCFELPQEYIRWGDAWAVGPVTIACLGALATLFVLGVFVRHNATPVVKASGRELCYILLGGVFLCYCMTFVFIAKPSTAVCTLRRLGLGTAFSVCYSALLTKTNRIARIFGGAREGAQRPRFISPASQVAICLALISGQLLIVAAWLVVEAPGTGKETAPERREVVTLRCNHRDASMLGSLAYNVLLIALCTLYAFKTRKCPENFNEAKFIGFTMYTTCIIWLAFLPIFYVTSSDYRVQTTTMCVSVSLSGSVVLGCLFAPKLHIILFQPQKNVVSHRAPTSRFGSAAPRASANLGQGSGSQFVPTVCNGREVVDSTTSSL

Fc1ccc(N2CCN(Cc3ccn4c(CC5CC5)nnc4c3C(F)(F)F)CC2)c(F)c1 [compound 8, 8-trifluoromethyl-3-cyclopropylmethyl-7-[(4-(2,4-difluorophenyl)-1-piperazinyl)methyl]-1,2,4-triazolo[4,3-a]pyridine]
decrease of [18F]8 uptake in cerebellum (blocking effect): 18.8%

Source: publication PMC8277681 (Molecular imaging and biology, 2021)
